Active and inactive are the calls of the source. No cut-off for these calls is given here.
Assays:
Hexokinase-4 [1] = target: T1, Hexokinase-4 (Homo sapiens, UniProt P35557); assay: Activation of human liver glucokinase expressed in Escherichia coli at 10 mM glucose concentration by glucose-6-phosphate coupled continuous spectrophotometric assay
T1 sequence (P35557 whole entry): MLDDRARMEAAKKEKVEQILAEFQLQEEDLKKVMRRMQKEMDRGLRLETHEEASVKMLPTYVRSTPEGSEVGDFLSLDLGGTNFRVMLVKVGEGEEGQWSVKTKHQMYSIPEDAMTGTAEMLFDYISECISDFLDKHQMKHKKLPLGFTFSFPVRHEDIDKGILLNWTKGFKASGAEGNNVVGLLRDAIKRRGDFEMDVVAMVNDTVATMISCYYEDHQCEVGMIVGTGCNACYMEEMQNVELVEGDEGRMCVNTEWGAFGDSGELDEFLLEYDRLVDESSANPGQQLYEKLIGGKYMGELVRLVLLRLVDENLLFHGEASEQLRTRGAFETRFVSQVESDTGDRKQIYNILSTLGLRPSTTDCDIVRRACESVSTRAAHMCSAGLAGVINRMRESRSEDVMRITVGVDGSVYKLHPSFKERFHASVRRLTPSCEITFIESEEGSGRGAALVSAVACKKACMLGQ

Hexokinase-4 [2] = target: T1, Hexokinase-4; assay: Activation of human liver glucokinase expressed in Escherichia coli at 2.5 mM glucose concentration by glucose-6-phosphate coupled continuous spectrophotometric assay
Mus musculus = assay: Hypoglycemic efficacy in high-fat diet-induced mouse assessed as acute glucose lowering at 10 mg/kg, po; format: functional, organism-based; design: dose 10 mg/kg
Procedure, shortened: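 They received compound orally in 0.5% methylcellulose vehicle, or vehicle alone. Blood glucose was measured just before dosing and at 1, 2, 3 and 4 h after.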

Rattus norvegicus [3] = assay: Hypoglycemic efficacy in Wistar rat assessed as reduction in area under the glucose curve at 1 mg/kg, po by oral glucose tolerance test; format: functional; design: scale not given: the % may be the effect or the level left
Procedure, shortened: (§1)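 In the Wistar rat OGTT, the compound was given orally. […] Groups were compared by one-way ANOVA followed by Dunnett's test, with significance at p < 0.05.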

Rattus norvegicus [4] = assay: Hypoglycemic efficacy in Wistar rat assessed as reduction in area under the glucose curve at 3 mg/kg, po by oral glucose tolerance test; format: functional; design: scale not given: the % may be the effect or the level left
Procedure, shortened: as §1

[5] = AUC in Sprague-Dawley rat at 1 mg/kg, iv and 3 mg/kg, po; format: ADME, organism-based; conditions: plasma
Procedure, shortened: (§2)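 Male SD rats received 1 mg/kg iv or 3 mg/kg po. Plasma AUC, Cmax, T1/2, CLp and oral bioavailability (F) were derived from these dosings.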

[6] = Plasma clearance in Sprague-Dawley rat at 1 mg/kg, iv and 3 mg/kg, po; format: ADME, organism-based
Procedure, shortened: as §2

[7] = Cmax in Sprague-Dawley rat at 1 mg/kg, iv and 3 mg/kg, po; format: ADME, organism-based; conditions: in vivo
Procedure, shortened: as §2

[8] = Half life in Sprague-Dawley rat at 1 mg/kg, iv and 3 mg/kg, po; format: ADME, organism-based; conditions: in vivo
Procedure, shortened: as §2

[9] = Oral bioavailability in Sprague-Dawley rat at 3 mg/kg, po; format: ADME, organism-based; conditions: in vivo
Procedure, shortened: as §2

[10] = Oral bioavailability in Beagle dog at 1 mg/kg, po; conditions: in vivo
[11] = AUC in Beagle dog at 0.3 mg/kg, iv and 1 mg/kg, po; conditions: plasma
[12] = Cmax in Beagle dog at 0.3 mg/kg, iv and 1 mg/kg, po; conditions: in vivo
[13] = Half life in Beagle dog at 0.3 mg/kg, iv and 1 mg/kg, po; conditions: in vivo

SMILES	EC50 (Hexokinase-4 [1]) [nM]	EC50 (Hexokinase-4 [2]) [nM]	Activity (Mus musculus)	further results
CCS(=O)(=O)c1ccc(Oc2cc3nc(-c4ccccn4)[nH]c3cc2Cc2nnnn2C)cc1	70	410	–	–
CCS(=O)(=O)c1ccc(Oc2cc3nc(-c4ccccn4)[nH]c3cc2CN2CCCC2)cc1	> 5000	> 5000	–	–
CCS(=O)(=O)c1ccc(Oc2cc3nc(-c4ccccn4)[nH]c3cc2Cn2ccnc2)cc1	120	430	–	–
CCS(=O)(=O)c1ccc(Oc2cc3[nH]c(-c4ccccn4)nc3cc2CCC(=O)N(C)C)cc1	120	620	–	–
CCS(=O)(=O)c1ccc(Oc2cc3nc(-c4ccccn4)[nH]c3cc2CNC(C)=O)cc1	220	1410	–	–
CCS(=O)(=O)c1ccc(Oc2cc3nc(-c4ccccn4)[nH]c3cc2CN2CCN(C)C2=O)cc1	80	320	–	–
CCN(Cc1cc2nc(-c3ccccn3)[nH]c2cc1Oc1ccc(S(=O)(=O)CC)cc1)C(C)=O	110	500	–	–
CCS(=O)(=O)c1ccc(Oc2cc3nc(-c4ccccn4)[nH]c3cc2CN2CCCC2=O)cc1	60	350	Active	–
CCS(=O)(=O)c1ccc(Oc2cc3nc(-c4ccccn4)[nH]c3cc2CN2C(=O)COC2=O)cc1	20	90	inactive	–
CCS(=O)(=O)c1ccc(Oc2cc3nc(-c4ccccn4)[nH]c3cc2CN2CCOCC2=O)cc1	100	280	–	–
CCS(=O)(=O)c1ccc(Oc2cc3nc(-c4ccccn4)[nH]c3cc2CN2CCCS2(=O)=O)cc1	90	460	–	–
CCS(=O)(=O)c1ccc(Oc2cc3nc(-c4ccccn4)[nH]c3cc2CN2C(=O)CCC2=O)cc1	40	160	Active	Activity (Rattus norvegicus [3]): 19%; Activity (Rattus norvegicus [4]): 27%; AUC [5]: 0.5 µM·h; clearance [6]: 32 mL/min/kg; Cmax [7]: 400 nM; half-life [8]: 0.6 h; bioavailability [9]: 16%; bioavailability [10]: 41%; AUC [11]: 4 µM·h; Cmax [12]: 400 nM; half-life [13]: 6.4 h
CCS(=O)(=O)c1ccc(Oc2cc3nc(-c4ccccn4)[nH]c3cc2CN2C(=O)CN(C)C2=O)cc1	60	180	–	–
CCS(=O)(=O)c1ccc(Oc2cc3nc(-c4ccccn4)[nH]c3cc2CN2CCNC2=O)cc1	> 5000	> 5000	–	–
CCS(=O)(=O)c1ccc(Oc2cc3nc(-c4ccccn4)[nH]c3cc2CN2CCOC2=O)cc1	60	250	inactive	–
CCS(=O)(=O)c1ccc(Oc2cc3nc(-c4ccccn4)[nH]c3cc2CN(C)C(C)=O)cc1	70	300	Active	–
